# From ChEMBL document CHEMBL1122659, “Synthesis of some phosphonates with antiherpetic activity” (1984)
# Activity calls are given as the source filed them. The rule behind the calls is not given here.
# Assays:
# [1] = species on record: Oryctolagus cuniculus; test: In vitro ability to inhibit the herpes HSV-2 virus; Inactive; type: functional, organism-based; details: herpes simplex virus
# [2] = species on record: Cavia porcellus; test: Effect on the growth of Herpes simplex Type 1 on the skin of Guinea pigs infected intradermally on day 2 at 5 % concentration; type: functional
# Method in brief: (§1)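 Guinea pigs (Hartley, 350–400 g) were infected intradermally on an epilated flank with undiluted HSV-1 AA strain and treated with topical cream. Supernatants of lesion skin scrapings were diluted 10⁻¹ to 10⁻⁸ and titered by plaque assay on BSC-1 monolayers in triplicate: 1 h adsorption at 37 °C, agarose overlay, 4 days at 37 °C, formalin fixation, crystal violet staining, plaques counted.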
# [3] = species on record: Cavia porcellus; test: Effect on the growth of Herpes simplex Type 1 on the skin of Guinea pigs infected intradermally on day 4 at 5 % concentration; type: functional; method in brief: as §1
# [4] = species on record: Cavia porcellus; test: Effect on the growth of Herpes simplex Type 1 on the skin of Guinea pigs infected intradermally on day 3 at 5 % concentration; type: functional; method in brief: as §1
# [5] = species on record: Cavia porcellus; test: Effect on the growth of Herpes simplex Type 1 on the skin of Guinea pigs infected intradermally on day 1 at 5% concentration; type: functional
# Method in brief: (§2)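 Guinea pigs were infected intradermally with HSV-1 on an epilated flank and treated topically with cream. Virus in skin-scraping supernatants was titered by plaque assay on BSC-1 monolayers. Dilutions of 10⁻¹ to 10⁻⁸ in Eagle's medium with 2% FCS were plated in triplicate and adsorbed 1 h at 37 °C. An agarose overlay followed, with 4 days' incubation, formalin fixation, crystal violet staining and plaque counting.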
# [6] = species on record: Cavia porcellus; test: Effect on the development of Herpetic vesicles in Guinea pigs infected intradermally with Herpes virus Hominis, Type 1,AA strain on day 1 at 5% concentration; type: functional
# Method in brief: (§3)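 Hartley albino guinea pigs (350–400 g) were infected with undiluted HSV-1 AA strain, 0.05 mL placed in a 12-mm circle on an epilated flank and given intradermally by vaccination gun. Test article was a topical cream, with treatment starting 24 h postinfection. Mean vesicle score was recorded on days 1–5 against placebo and nonmedicated groups.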
# [7] = species on record: Cavia porcellus; test: Effect on the development of Herpetic vesicles in Guinea pigs infected intradermally with Herpes virus Hominis, Type 1,AA strain on day 4 at 5 % concentration; type: functional
# Method in brief: (§4)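 Albino Hartley guinea pigs (350–400 g) were infected intradermally with 0.05 mL undiluted HSV-1 AA strain, delivered by vaccination gun into a 12 mm marked area on an epilated flank. Topical cream treatment followed. Vesicle development was scored daily.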
# [8] = species on record: Cavia porcellus; test: Effect on the development of Herpetic vesicles in Guinea pigs infected intradermally with Herpes virus Hominis, Type 1,AA strain on day 2 at 5 % concentration; type: functional; method in brief: as §4
# [9] = species on record: Cavia porcellus; test: Effect on the growth of Herpes simplex Type 1 on the skin of Guinea pigs infected intradermally on day 3 at 8 % concentration; type: functional; method in brief: as §2
# [10] = species on record: Cavia porcellus; test: Effect on the development of Herpetic vesicles in Guinea pigs infected intradermally with Herpes virus Hominis, Type 1,AA strain on day 1 at 8 % concentration; type: functional; method in brief: as §3
# [11] = species on record: Cavia porcellus; test: Effect on the development of Herpetic vesicles in Guinea pigs infected intradermally with Herpes virus Hominis, Type 1,AA strain on day 3 at 8 % concentration; type: functional; method in brief: as §3
# [12] = species on record: Cavia porcellus; test: Effect on the growth of Herpes simplex Type 1 on the skin of Guinea pigs infected intradermally on day 2 at 8 % concentration; type: functional; method in brief: as §2
# [13] = species on record: Cavia porcellus; test: Effect on the development of Herpetic vesicles in Guinea pigs infected intradermally with Herpes virus Hominis, Type 1,AA strain on day 2 at 8 % concentration; type: functional; method in brief: as §3
# [14] = species on record: Cavia porcellus; test: Effect on the growth of Herpes simplex Type 1 on the skin of Guinea pigs infected intradermally on day 1 at 8 % concentration; type: functional; method in brief: as §2
# [15] = species on record: Cavia porcellus; test: Effect on the development of Herpetic vesicles in Guinea pigs infected intradermally with Herpes virus Hominis, Type 1,AA strain on day 4 at 8 % concentration; type: functional; method in brief: as §3
# [16] = species on record: Cavia porcellus; test: Effect on the growth of Herpes simplex Type 1 on the skin of Guinea pigs infected intradermally on day 4 at 8 % concentration; type: functional; method in brief: as §2
# [17] = species on record: Cavia porcellus; test: Effect on the development of Herpetic vesicles in Guinea pigs infected intradermally with Herpes virus Hominis, Type 1,AA strain on day 1 at 5 % concentration; type: functional; method in brief: as §4
# [18] = species on record: Cavia porcellus; test: Effect of compound in a vanishing cream on the development of Herpetic vesicles in Guinea pigs infected intradermally with Herpes virus Hominis, Type 1,AA strain on day 2 at 10 % concentration; type: functional
# Method in brief: (§5)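 Albino Hartley guinea pigs (350–400 g) were infected intradermally with 0.05 mL undiluted HSV-1 AA strain, delivered by vaccination gun into a 12 mm circle on an epilated flank. Test agent was applied as a topical cream starting 24 h postinfection. Lesions were scored daily for mean vesicle score over days 1–5.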
# [19] = species on record: Cavia porcellus; test: Effect of compound in a vanishing cream base on the development of Herpetic vesicles in Guinea pigs infected intradermally with Herpesvirus Hominis, Type 1, AA strain and the virus titer was determined at 5% conc. on day 1; type: functional
# [20] = species on record: Mus musculus; test: Average survival rate of mice infected intravaginally with herpes simplex virus type 2 at daily dosage of 5%(treatment initiated 4-h postinfection and continued for 7 days); type: functional
# Method in brief: (§6)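 Mice infected intravaginally with HSV-2. Test agent suspended in gum tragacanth and applied intravaginally. Survival recorded.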
# [21] = species on record: Mus musculus; test: Percent survival rate of mice infected intravaginally with herpes simplex virus type 2 at daily dosage of 2.5%(treatment initiated 4-h postinfection and continued for 7 days); type: functional; method in brief: as §6
# [22] = species on record: Cavia porcellus; test: Effect of compound in a vanishing cream base on the development of Herpetic vesicles in Guinea pigs infected intradermally with Herpesvirus Hominis, Type 1, AA strain and the virus titer was determined at 5% conc. on day 4; type: functional
# [23] = species on record: Cavia porcellus; test: Effect of compound in a vanishing cream on the development of Herpetic vesicles in Guinea pigs infected intradermally with Herpes virus Hominis, Type 1,AA strain on day 1 at 5 % concentration; type: functional; method in brief: as §5
# [24] = species on record: Cavia porcellus; test: Effect of compound in a vanishing cream on the development of Herpetic vesicles in Guinea pigs infected intradermally with Herpes virus Hominis, Type 1,AA strain on day 4 at 5 % concentration; type: functional; method in brief: as §5
# [25] = species on record: Cavia porcellus; test: Effect of compound in a vanishing cream base on the development of Herpetic vesicles in Guinea pigs infected intradermally with Herpesvirus Hominis, Type 1, AA strain and the virus titer was determined at 10% conc. on day 3; type: functional
# [26] = In vitro ability to inhibit the herpes HSV-2 virus; type: functional, herpes simplex virus; details: Oryctolagus cuniculus
# [27] = species on record: Cavia porcellus; test: Effect of compound in a vanishing cream on the development of Herpetic vesicles in Guinea pigs infected intradermally with Herpes virus Hominis, Type 1,AA strain on day 1 at 10 % concentration; type: functional; method in brief: as §5
# [28] = species on record: Mus musculus; test: Percent survival rate of mice infected intravaginally with herpes simplex virus type 2 at daily dosage of 10%(treatment initiated 4-h postinfection and continued for 7 days); type: functional; method in brief: as §6
# [29] = species on record: Cavia porcellus; test: Effect of compound in a vanishing cream on the development of Herpetic vesicles in Guinea pigs infected intradermally with Herpes virus Hominis, Type 1,AA strain on day 3 at 10 % concentration; type: functional; method in brief: as §5
# [30] = species on record: Cavia porcellus; test: Effect of compound in a vanishing cream base on the development of Herpetic vesicles in Guinea pigs infected intradermally with Herpesvirus Hominis, Type 1, AA strain and the virus titer was determined at 10% conc. on day 1; type: functional
# [31] = species on record: Cavia porcellus; test: Effect of compound in a vanishing cream on the development of Herpetic vesicles in Guinea pigs infected intradermally with Herpes virus Hominis, Type 1,AA strain on day 5 at 5% concentration; type: functional; method in brief: as §5
# [32] = species on record: Cavia porcellus; test: Effect of compound in a vanishing cream on the development of Herpetic vesicles in Guinea pigs infected intradermally with Herpes virus Hominis, Type 1,AA strain on day 3 at 5 % concentration; type: functional; method in brief: as §5
# [33] = species on record: Cavia porcellus; test: Effect of compound in a vanishing cream base on the development of Herpetic vesicles in Guinea pigs infected intradermally with Herpesvirus Hominis, Type 1, AA strain and the virus titer was determined at 10% conc. on day 2; type: functional
# [34] = species on record: Cavia porcellus; test: Effect of compound in a vanishing cream base on the development of Herpetic vesicles in Guinea pigs infected intradermally with Herpesvirus Hominis, Type 1, AA strain and the virus titer was determined at 10% conc. on day 5; type: functional
# [35] = species on record: Cavia porcellus; test: Effect of compound in a vanishing cream on the development of Herpetic vesicles in Guinea pigs infected intradermally with Herpes virus Hominis, Type 1,AA strain on day 5 at 10 % concentration; type: functional; method in brief: as §5
# [36] = species on record: Mus musculus; test: Average survival rate of mice infected intravaginally with herpes simplex virus type 2 at daily dosage of 10%(treatment initiated 4-h postinfection and continued for 7 days); type: functional; method in brief: as §6
# [37] = species on record: Cavia porcellus; test: Effect on the growth of Herpes simplex Type 1 on the skin of Guinea pigs infected intradermally on day 1 at 5 % concentration; type: functional; method in brief: as §1
# [38] = species on record: Cavia porcellus; test: Effect of compound in a vanishing cream base on the development of Herpetic vesicles in Guinea pigs infected intradermally with Herpesvirus Hominis, Type 1, AA strain and the virus titer was determined at 5% conc. on day 2; type: functional
# [39] = species on record: Cavia porcellus; test: Effect of compound in a vanishing cream on the development of Herpetic vesicles in Guinea pigs infected intradermally with Herpes virus Hominis, Type 1,AA strain on day 4 at 10 % concentration; type: functional; method in brief: as §5
# [40] = species on record: Mus musculus; test: Percent survival rate of mice infected intravaginally with herpes simplex virus type 2 at daily dosage of 5%(treatment initiated 4-h postinfection and continued for 7 days); type: functional; method in brief: as §6
# [41] = species on record: Cavia porcellus; test: Effect of compound in a vanishing cream on the development of Herpetic vesicles in Guinea pigs infected intradermally with Herpes virus Hominis, Type 1,AA strain on day 2 at 5 % concentration; type: functional; method in brief: as §5
# [42] = species on record: Cavia porcellus; test: Effect on the development of Herpetic vesicles in Guinea pigs infected intradermally with Herpes virus Hominis, Type 1,AA strain on day 3 at 5 % concentration; type: functional; method in brief: as §4
smiles,measurement,setting,value
CCOP(=O)(CCCCCCOc1c(OC)cccc1OC)OCC,MIC,[1],inactive
CCOP(=O)(CCCCCCOc1ccc(Br)cc1)OCC,MIC,[1],inactive
CCOP(=O)(CCCCCCOc1ccc(C(=O)O)cc1)OCC,MIC,[1],inactive
CCOP(=O)(CCCCCCOc1ccc(Cl)cc1)OCC,MIC,[1],inactive
CCOP(=O)(CCCCCOc1ccc(OC)cc1Cl)OCC,MIC,[1],inactive
CCOP(=O)(CCCCOc1ccc(OC)cc1Cl)OCC,MIC,[1],inactive
CCOP(=O)(CCCOc1ccc(OC)cc1Cl)OCC,MIC,[1],inactive
CCOP(=O)(CCOc1ccc(O)cc1)OCC,MIC,[1],inactive
CCOP(=O)(CCOc1ccc(OC(C)=O)cc1)OCC,MIC,[1],inactive
COc1ccc(OCCCCCCP(=O)(O)O)c(Cl)c1,MIC,[1],inactive
Nc1nc2c(ncn2COCCO)c(=O)[nH]1 [ACYCLOVIR],Log geometric mean,[2],4.09 pfu mg-1
same,Log geometric mean,[3],2.13 pfu mg-1
same,Log geometric mean,[4],3.31 pfu mg-1
same,Log geometric mean,[5],4.3 pfu mg-1
same,Mean vesicle score,[6],0.58
same,Mean vesicle score,[7],1
same,Mean vesicle score,[8],0.83
CCC(=O)C(CCCCCCOc1ccc(OC)cc1Cl)C(=O)CC [ARILDONE],Log geometric mean,[9],2.92 ppfu mg-1
same,Mean vesicle score,[10],0.33
same,Mean vesicle score,[11],0.92
same,Log geometric mean,[12],4.07 pfu mg-1
same,Mean vesicle score,[13],0.83
same,Log geometric mean,[14],4.13 pfu mg-1
same,Mean vesicle score,[15],0.83
same,Log geometric mean,[16],2.62 pfu mg-1
CCOP(=O)(CCCCCCOc1ccc(OC)cc1Cl)OCC [FOSARILATE],Log geometric mean,[2],0.96 pfu mg-1
same,Mean vesicle score,[17],0.5
same,Mean vesicle score,[18],0.83
same,Log TCID50/mg,[19],3.94
same,Average survival,[20],>10.5 days
same,Survival,[21],30%
same,Log TCID50/mg,[22],<1.25
same,Mean vesicle score,[23],0.75
same,Mean vesicle score,[24],1
same,Log geometric mean,[3],0.76 pfu mg-1
same,Log TCID50/mg,[25],<1.6
same,MIC,[26],3 µg/mL
same,Mean vesicle score,[27],0.67
same,Survival,[28],60%
same,Log geometric mean,[4],0.79 pfu mg-1
same,Mean vesicle score,[29],0.91
same,Log TCID50/mg,[30],3.18
same,Mean vesicle score,[31],0.67
same,Mean vesicle score,[32],0.75
same,Log TCID50/mg,[33],<1.34
same,Log TCID50/mg,[34],<1.25
same,Mean vesicle score,[8],0.75
same,Mean vesicle score,[35],1.1
same,Average survival,[36],>11.3 days
same,Log geometric mean,[37],4.23 pfu mg-1
same,Log TCID50/mg,[38],<1.41
same,Mean vesicle score,[39],0.92
same,Survival,[40],50%
same,Mean vesicle score,[41],1.17
same,Mean vesicle score,[42],0.5
